For 16 molecules, MIC results are on record in ChEMBL document CHEMBL1817667, “Synthesis and antimicrobial properties of some new thiazolyl coumarin derivatives” (2011).

Format in all cases: functional
In experiment [1] the test system is Streptococcus pyogenes. Description: Antibacterial activity against Streptococcus pyogenes ATCC 19615 after 24 hrs by MTT assay. The settings on record: ATCC 19615, 24 h. Put shortly: (§1)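 Broth microdilution. Inocula were grown in Mueller-Hinton broth from subcultures on nutrient agar (37 °C, 48 h) and set to McFarland 0.5. Compounds in DMSO were diluted with water, then two-fold serially from 3.91 to 250 µg/mL. Gentamicin and tetracycline served as positive controls and DMSO as negative. Plates ran 37 °C for 24 h, then MTT (0.2 mg/mL) for 30 min. MIC was the lowest concentration preventing the yellow-to-purple change.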
A general note: Tetrazolium dyes change colour on reduction, which living cells bring about.

Experiment [2] has as its system Staphylococcus aureus. The experiment in a line: Antibacterial activity against Staphylococcus aureus ATCC 25923 after 24 hrs by MTT assay. The note with it: ATCC 25923, 24 h. Put shortly:
as §1

Experiment [3] has as its system Mycobacterium tuberculosis. The experiment in a line: Antibacterial activity against Mycobacterium tuberculosis H37Rv ATCC 27294 after 5 days by MTT assay. The settings on record: H37Rv ATCC 27294, 120 h. The procedure, abridged:
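Inoculum from log-phase culture in Middlebrook 7H9 with ADC, set to McFarland no. 1 (approximately 3×10^7 CFU/mL), then diluted 1:20 in 7H9-OADC. Compounds in DMSO/water, two-fold series 3.91–250 μg/mL, tested in triplicate. Isoniazid positive control, drug-free growth wells. Incubated 37 °C, 8% CO₂. MTT–Tween 80 added to a control well; once purple, added to all wells. MIC read next day.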

Experiment [4] concerns Haemophilus influenzae. The experiment in a line: Antibacterial activity against Haemophilus influenzae ATCC 10211 after 24 hrs by MTT assay. Put shortly: as §1
In experiment [5] the test system is Candida albicans. The experiment in a line: Antifungal activity against Candida albicans ATCC 10231 after 24 hrs by MTT assay. The note with it: ATCC 10231, 24 h. The procedure, abridged: as §1

Converted amounts (≈) assume the structure as drawn. Bounds are passed on as bounds.

As for `O=c1oc2ccccc2cc1-c1csc(NN=C(c2ccccc2)c2ccccc2)n1`, the MIC was 295 µM (≈ 125 µg/mL) in experiment [1]; 295 µM (≈ 125 µg/mL) in experiment [2]; 147 µM (≈ 62.3 µg/mL) in experiment [3]; 147 µM (≈ 62.3 µg/mL) in experiment [4] (ATCC 10211, 24 h); 147 µM (≈ 62.3 µg/mL) in experiment [5].
Consider `O=c1oc2ccccc2cc1-c1csc(N/N=C\c2ccc(O)cc2O)n1`, for which the MIC in experiment [1] came to 329 µM (≈ 125 µg/mL); in experiment [2], 82 µM (≈ 31.1 µg/mL); in experiment [3], 329 µM (≈ 125 µg/mL); in experiment [4] (ATCC 10211, 24 h) it was 329 µM (≈ 125 µg/mL); in experiment [5], 165 µM (≈ 62.6 µg/mL).
Take `C/C(=N\Nc1nc(-c2cc3ccccc3oc2=O)cs1)c1ccc(O)cc1`: the MIC is 165 µM (≈ 62.3 µg/mL) in experiment [1]; 165 µM (≈ 62.3 µg/mL) in experiment [2]; above 663 µM in experiment [3]; 331 µM (≈ 125 µg/mL) in experiment [4] (ATCC 10211, 24 h); 331 µM (≈ 125 µg/mL) in experiment [5].
GENTAMICIN registered an MIC in experiment [4] of 13 µM.
On to `C/C(=N/Nc1nc(-c2cc3ccccc3oc2=O)cs1)c1cc2ccc(O)cc2oc1=O`, for which the MIC in experiment [1] worked out at 72 µM (≈ 32.1 µg/mL); in experiment [2] it was 17 µM (≈ 7.57 µg/mL); in experiment [3] it was 17 µM (≈ 7.57 µg/mL); in experiment [4] (ATCC 10211, 24 h), 35 µM (≈ 15.6 µg/mL); in experiment [5], 140 µM (≈ 62.4 µg/mL).
In the case of `C/C(=N/Nc1nc(-c2cc3ccccc3oc2=O)cs1)c1cc2cc(Br)ccc2oc1=O`, the MIC turned out to be 62 µM (≈ 31.5 µg/mL) in experiment [1]; 62 µM (≈ 31.5 µg/mL) in experiment [2]; 15 µM (≈ 7.63 µg/mL) in experiment [3]; 15 µM (≈ 7.63 µg/mL) in experiment [4] (ATCC 10211, 24 h); 31 µM (≈ 15.8 µg/mL) in experiment [5].
`O=c1oc2ccccc2cc1-c1csc(N/N=C\c2cccc(O)c2)n1`: the MIC in experiment [1] stood at 344 µM (≈ 125 µg/mL); in experiment [2] it was 172 µM (≈ 62.5 µg/mL); in experiment [3], 172 µM (≈ 62.5 µg/mL); in experiment [4] (ATCC 10211, 24 h), 172 µM (≈ 62.5 µg/mL); in experiment [5] it was 172 µM (≈ 62.5 µg/mL).
In the case of `CN(C)[C@@H]1C(O)=C(C(N)=O)C(=O)[C@@]2(O)C(O)=C3C(=O)c4c(O)cccc4[C@@](C)(O)[C@H]3C[C@@H]12` [TETRACYCLINE], the MIC came out at 14 µM (≈ 6.22 µg/mL) in experiment [1]; 70 µM (≈ 31.1 µg/mL) in experiment [2]; 35 µM (≈ 15.6 µg/mL) in experiment [4] (ATCC 10211, 24 h).
`O=c1oc2ccccc2cc1-c1csc(N/N=C\c2cccc3ccccc23)n1`: the MIC turned out to be 314 µM (≈ 125 µg/mL) in experiment [1]; 157 µM (≈ 62.4 µg/mL) in experiment [2]; 157 µM (≈ 62.4 µg/mL) in experiment [3]; 314 µM (≈ 125 µg/mL) in experiment [4] (ATCC 10211, 24 h); 157 µM (≈ 62.4 µg/mL) in experiment [5].
With `COc1cccc(/C=N\Nc2nc(-c3cc4ccccc4oc3=O)cs2)c1O`, the MIC in experiment [1] was determined as 159 µM (≈ 62.6 µg/mL); in experiment [2], 159 µM (≈ 62.6 µg/mL); in experiment [3], 79 µM (≈ 31.1 µg/mL); in experiment [4] (ATCC 10211, 24 h) it was 79 µM (≈ 31.1 µg/mL); in experiment [5], 79 µM (≈ 31.1 µg/mL).
Turning to `O=c1oc2ccccc2cc1-c1csc(N/N=C\c2c(O)ccc3ccccc23)n1`, the MIC in experiment [1] is 75 µM (≈ 31 µg/mL); in experiment [2], 75 µM (≈ 31 µg/mL); in experiment [3], 75 µM (≈ 31 µg/mL); in experiment [4] (ATCC 10211, 24 h) it was 151 µM (≈ 62.4 µg/mL); in experiment [5] it was 151 µM (≈ 62.4 µg/mL).
For the molecule `O=c1oc2ccccc2cc1-c1csc(N/N=C\c2ccc(O)cc2)n1`, the MIC was found to be 172 µM (≈ 62.5 µg/mL) in experiment [1]; 344 µM (≈ 125 µg/mL) in experiment [2]; 344 µM (≈ 125 µg/mL) in experiment [3]; 344 µM (≈ 125 µg/mL) in experiment [4] (ATCC 10211, 24 h); 172 µM (≈ 62.5 µg/mL) in experiment [5].
With `OC(Cn1cncn1)(Cn1cncn1)c1ccc(F)cc1F` [FLUCONAZOLE], the MIC in experiment [5] is 10 µM (≈ 3.06 µg/mL).
`NNC(=O)c1ccncc1` [ISONIAZID] had an MIC in experiment [3] of 1.3 µM (≈ 0.178 µg/mL).
For `O=c1oc2ccccc2cc1-c1csc(N/N=C\c2cc(Br)ccc2O)n1`, the MIC in experiment [1] turned out to be 17 µM (≈ 7.52 µg/mL); in experiment [2], 35 µM (≈ 15.5 µg/mL); in experiment [3] it was 17 µM (≈ 7.52 µg/mL); in experiment [4] (ATCC 10211, 24 h), 17 µM (≈ 7.52 µg/mL); in experiment [5] it was 35 µM (≈ 15.5 µg/mL).
`O=c1oc2ccccc2cc1-c1csc(N/N=C\c2ccccc2O)n1`: the MIC in experiment [1] was found to be 344 µM (≈ 125 µg/mL); in experiment [2], 172 µM (≈ 62.5 µg/mL); in experiment [3], 43 µM (≈ 15.6 µg/mL); in experiment [4] (ATCC 10211, 24 h), 43 µM (≈ 15.6 µg/mL); in experiment [5], 86 µM (≈ 31.3 µg/mL).
